# ChEMBL document CHEMBL4842318, “A γ-lactam siderophore antibiotic effective against multidrug-resistant Pseudomonas aeruginosa, Klebsiella pneumoniae, and Acinetobacter spp” (Eur J Med Chem, 2021)
# Key:
# Pseudomonas aeruginosa [1] = assay: Antibacterial activity against wild type Pseudomonas aeruginosa isolate PR-545 assessed as inhibition of bacterial growth by microdilution method; type: functional
# Method in brief: (§1)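 Broth microdilution MIC in iron-depleted (Chelex resin-treated) cation-adjusted Mueller-Hinton broth, following the protocol used for siderophore-containing antibiotics. Inoculum was lowered to 6 × 10^4 cfu/mL.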
# Pseudomonas aeruginosa [2] = assay: Antibacterial activity against wild type Pseudomonas aeruginosa isolate PR-651 leucine at 533 residue assessed as inhibition of bacterial growth by microdilution method; type: functional; method in brief: as §1
# Pseudomonas aeruginosa [3] = assay: Antibacterial activity against Pseudomonas aeruginosa isolate PR-564 leucine at 533 residue assessed as inhibition of bacterial growth by microdilution method; type: functional
# Method in brief: (§2)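 Broth microdilution in Chelex-treated, iron-depleted cation-adjusted Mueller-Hinton broth, following the protocol used for siderophore-containing antibiotics; inoculum lowered to 6 × 10^4 cfu/mL; MIC read as growth inhibition, in μg/mL.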
# Pseudomonas aeruginosa [4] = assay: Antibacterial activity against wild type Pseudomonas aeruginosa isolate PR-503 assessed as inhibition of bacterial growth by microdilution method; type: functional; method in brief: as §1
# Pseudomonas aeruginosa [5] = assay: Antibacterial activity against wild type Pseudomonas aeruginosa isolate PR-636 leucine at 533 residue assessed as inhibition of bacterial growth by microdilution method; type: functional; method in brief: as §1
# Pseudomonas aeruginosa [6] = assay: Antibacterial activity against wild type Pseudomonas aeruginosa isolate PR-567 assessed as inhibition of bacterial growth by microdilution method; type: functional; method in brief: as §1
# Pseudomonas aeruginosa [7] = assay: Antibacterial activity against wild type Pseudomonas aeruginosa isolate PR-673 leucine at 533 residue assessed as inhibition of bacterial growth by microdilution method; type: functional; method in brief: as §1
# Pseudomonas aeruginosa [8] = assay: Antibacterial activity against wild type Pseudomonas aeruginosa isolate PR-672 assessed as inhibition of bacterial growth by microdilution method; type: functional; method in brief: as §1
# Pseudomonas aeruginosa [9] = assay: Antibacterial activity against wild type Pseudomonas aeruginosa isolate PR-668 leucine at 533 residue assessed as inhibition of bacterial growth by microdilution method; type: functional; method in brief: as §1
# Pseudomonas aeruginosa [10] = assay: Antibacterial activity against wild type Pseudomonas aeruginosa isolate PR-699 assessed as inhibition of bacterial growth by microdilution method; type: functional; method in brief: as §1
# Pseudomonas aeruginosa [11] = assay: Antibacterial activity against wild type Pseudomonas aeruginosa isolate PR-688 leucine at 533 residue assessed as inhibition of bacterial growth by microdilution method; type: functional; method in brief: as §1
# Pseudomonas aeruginosa [12] = assay: Antibacterial activity against wild type Pseudomonas aeruginosa isolate PR-676 assessed as inhibition of bacterial growth by microdilution method; type: functional; method in brief: as §1
# Pseudomonas aeruginosa [13] = assay: Antibacterial activity against wild type Pseudomonas aeruginosa isolate PR-680 leucine at 533 residue assessed as inhibition of bacterial growth by microdilution method; type: functional; method in brief: as §1
# Pseudomonas aeruginosa [14] = assay: Antibacterial activity against wild type Pseudomonas aeruginosa isolate PR-548 assessed as inhibition of bacterial growth by microdilution method; type: functional; method in brief: as §1
# Pseudomonas aeruginosa [15] = assay: Antibacterial activity against wild type Pseudomonas aeruginosa isolate PR-604 assessed as inhibition of bacterial growth by microdilution method; type: functional; method in brief: as §1
# Pseudomonas aeruginosa [16] = assay: Antibacterial activity against wild type Pseudomonas aeruginosa isolate PR-635 assessed as inhibition of bacterial growth by microdilution method; type: functional; method in brief: as §1
# Pseudomonas aeruginosa [17] = assay: Antibacterial activity against wild type Pseudomonas aeruginosa isolate PR-638 assessed as inhibition of bacterial growth by microdilution method; type: functional; method in brief: as §1
# Pseudomonas aeruginosa [18] = assay: Antibacterial activity against wild type Pseudomonas aeruginosa isolate PR-677 assessed as inhibition of bacterial growth by microdilution method; type: functional; method in brief: as §1
# Pseudomonas aeruginosa [19] = assay: Antibacterial activity against Pseudomonas aeruginosa isolate PR-627 leucine at 533 residue assessed as inhibition of bacterial growth by microdilution method; type: functional; method in brief: as §2
# Pseudomonas aeruginosa [20] = assay: Antibacterial activity against wild type Pseudomonas aeruginosa isolate PR-606 assessed as inhibition of bacterial growth by microdilution method; type: functional; method in brief: as §1
# Pseudomonas aeruginosa [21] = assay: Antibacterial activity against Pseudomonas aeruginosa AR-BANK#0229; type: functional; method in brief: as §2
# [22] = Inhibition of Acinetobacter sp. strain ATCC 27244 PBP3 expressed in Escherichia coli BL21 (DE3) assessed as reduction in fluorescence intensity using Bocillin-protein as fluorescent substrate by SDS PAGE analysis
# Acinetobacter baumannii [23] = assay: Antibacterial activity against carbapenem resistant Acinetobacter baumannii isolate PR-482 assessed as bacterial growth inhibition by microdilution method; type: functional; method in brief: as §2
# Acinetobacter baumannii [24] = assay: Antibacterial activity against carbapenem resistant Acinetobacter baumannii isolate PR-325 assessed as bacterial growth inhibition by microdilution method; type: functional; method in brief: as §2
# Acinetobacter baumannii [25] = assay: Antibacterial activity against carbapenem resistant Acinetobacter baumannii isolate PR-326 assessed as bacterial growth inhibition by microdilution method; type: functional; method in brief: as §2
# Acinetobacter baumannii [26] = assay: Antibacterial activity against carbapenem resistant Acinetobacter baumannii isolate PR-351 assessed as bacterial growth inhibition by microdilution method; type: functional; method in brief: as §2
# Acinetobacter baumannii [27] = assay: Antibacterial activity against carbapenem susceptible Acinetobacter baumannii isolate PR-434 assessed as bacterial growth inhibition by microdilution method; type: functional; method in brief: as §1
# [28] = Antibacterial activity against carbapenem susceptible Acinetobacter nosocomialis isolate PR-412 assessed as bacterial growth inhibition by microdilution method; type: functional; method in brief: as §1
# Acinetobacter baumannii [29] = assay: Antibacterial activity against carbapenem susceptible Acinetobacter baumannii isolate PR-340 assessed as bacterial growth inhibition by microdilution method; type: functional; method in brief: as §1
# Acinetobacter baumannii [30] = assay: Antibacterial activity against carbapenem resistant Acinetobacter baumannii isolate PR-345 assessed as bacterial growth inhibition by microdilution method; type: functional; method in brief: as §2
# Acinetobacter baumannii [31] = assay: Antibacterial activity against carbapenem susceptible Acinetobacter baumannii isolate PR-452 assessed as bacterial growth inhibition by microdilution method; type: functional; method in brief: as §1
# Acinetobacter baumannii [32] = assay: Antibacterial activity against carbapenem resistant Acinetobacter baumannii isolate PR-314 assessed as bacterial growth inhibition by microdilution method; type: functional; method in brief: as §2
# [33] = Antibacterial activity against carbapenem susceptible Acinetobacter nosocomialis isolate PR-365 assessed as bacterial growth inhibition by microdilution method; type: functional; method in brief: as §1
# Acinetobacter baumannii [34] = assay: Antibacterial activity against carbapenem resistant Acinetobacter baumannii isolate PR-319 assessed as bacterial growth inhibition by microdilution method; type: functional; method in brief: as §2
# Acinetobacter baumannii [35] = assay: Antibacterial activity against carbapenem resistant Acinetobacter baumannii isolate PR-401 assessed as bacterial growth inhibition by microdilution method; type: functional; method in brief: as §2
# [36] = Antibacterial activity against carbapenem susceptible Acinetobacter nosocomialis isolate PR-362 assessed as bacterial growth inhibition by microdilution method; type: functional; method in brief: as §1
# Acinetobacter baumannii [37] = assay: Antibacterial activity against carbapenem resistant Acinetobacter baumannii isolate PR-423 assessed as bacterial growth inhibition by microdilution method; type: functional; method in brief: as §2
# [38] = Antibacterial activity against carbapenem susceptible Acinetobacter nosocomialis isolate PR-491 assessed as bacterial growth inhibition by microdilution method; type: functional; method in brief: as §1
# Acinetobacter baumannii [39] = assay: Antibacterial activity against carbapenem resistant Acinetobacter baumannii isolate PR-387 assessed as bacterial growth inhibition by microdilution method; type: functional; method in brief: as §2
# Acinetobacter baumannii [40] = assay: Antibacterial activity against carbapenem resistant Acinetobacter baumannii isolate PR-380 assessed as bacterial growth inhibition by microdilution method; type: functional; method in brief: as §2
# Acinetobacter baumannii [41] = assay: Antibacterial activity against carbapenem susceptible Acinetobacter baumannii isolate PR-464 assessed as bacterial growth inhibition by microdilution method; type: functional; method in brief: as §1
# Acinetobacter baumannii [42] = assay: Antibacterial activity against carbapenem resistant Acinetobacter baumannii isolate PR-459 assessed as bacterial growth inhibition by microdilution method; type: functional; method in brief: as §2
# Acinetobacter baumannii [43] = assay: Antibacterial activity against carbapenem resistant Acinetobacter baumannii isolate PR-384 assessed as bacterial growth inhibition by microdilution method; type: functional; method in brief: as §2
# Acinetobacter baumannii [44] = assay: Antibacterial activity against carbapenem resistant Acinetobacter baumannii isolate PR-399 assessed as bacterial growth inhibition by microdilution method; type: functional; method in brief: as §2
# Acinetobacter baumannii [45] = assay: Antibacterial activity against carbapenem resistant Acinetobacter baumannii isolate PR-342 assessed as bacterial growth inhibition by microdilution method; type: functional; method in brief: as §2
# Acinetobacter baumannii [46] = assay: Antibacterial activity against 98 member subset of carbapenem resistant Acinetobacter baumannii assessed as assessed as inhibition of bacterial growth by microdilution method; type: functional; method in brief: as §2
# Acinetobacter baumannii [47] = assay: Antibacterial activity against panel of 198 clinical isolates Acinetobacter baumannii assessed as inhibition of bacterial growth by microdilution method; type: functional
structure (smiles),measurement,setting,value
CC(C)(O/N=C(\C(=O)N[C@H]1CN2CC(C(=O)NCCN3C(=O)c4cc(O)c(O)cc4C3=O)=C(C(=O)O)N2C1=O)c1csc(N)n1)C(=O)O (stereo in doubt),MIC,Pseudomonas aeruginosa [1],≤ 0.25 µg/mL
same,MIC,Pseudomonas aeruginosa [2],> 16 µg/mL
same,MIC,Pseudomonas aeruginosa [3],> 16 µg/mL
same,MIC,Pseudomonas aeruginosa [4],16 µg/mL
same,MIC,Pseudomonas aeruginosa [5],> 16 µg/mL
same,MIC,Pseudomonas aeruginosa [6],≤ 0.25 µg/mL
same,MIC,Pseudomonas aeruginosa [7],> 16 µg/mL
same,MIC,Pseudomonas aeruginosa [8],≤ 0.25 µg/mL
same,MIC,Pseudomonas aeruginosa [9],> 16 µg/mL
same,MIC,Pseudomonas aeruginosa [10],> 16 µg/mL
same,MIC,Pseudomonas aeruginosa [11],> 16 µg/mL
same,MIC,Pseudomonas aeruginosa [12],16 µg/mL
same,MIC,Pseudomonas aeruginosa [13],> 16 µg/mL
same,MIC,Pseudomonas aeruginosa [14],≤ 0.25 µg/mL
same,MIC,Pseudomonas aeruginosa [15],≤ 0.25 µg/mL
same,MIC,Pseudomonas aeruginosa [16],16 µg/mL
same,MIC,Pseudomonas aeruginosa [17],> 16 µg/mL
same,MIC,Pseudomonas aeruginosa [18],16 µg/mL
same,MIC,Pseudomonas aeruginosa [19],> 16 µg/mL
same,MIC,Pseudomonas aeruginosa [20],16 µg/mL
same,MIC,Pseudomonas aeruginosa [21],0.25 µg/mL
C[C@@H](O)[C@H]1C(=O)N2C(C(=O)O)=C(S[C@@H]3CN[C@H](CNS(N)(=O)=O)C3)[C@H](C)[C@H]12 [DORIPENEM],IC50,[22],2300 nM
CC1(C)[C@H](C(=O)O)N2C(=O)C[C@H]2S1(=O)=O [SULBACTAM],MIC,Acinetobacter baumannii [23],32 µg/mL
same,MIC,Acinetobacter baumannii [24],32 µg/mL
same,MIC,Acinetobacter baumannii [25],2 µg/mL
same,MIC,Acinetobacter baumannii [26],16 µg/mL
same,MIC,Acinetobacter baumannii [27],8 µg/mL
same,MIC,[28],2 µg/mL
same,MIC,Acinetobacter baumannii [29],4 µg/mL
same,MIC,Acinetobacter baumannii [30],16 µg/mL
same,MIC,Acinetobacter baumannii [31],1 µg/mL
same,MIC,Acinetobacter baumannii [32],16 µg/mL
same,MIC,[33],1 µg/mL
same,MIC,Acinetobacter baumannii [34],> 32 µg/mL
same,MIC,Acinetobacter baumannii [35],16 µg/mL
same,MIC,[36],1 µg/mL
same,MIC,Acinetobacter baumannii [37],16 µg/mL
same,MIC,[38],2 µg/mL
same,MIC,Acinetobacter baumannii [39],16 µg/mL
same,MIC,Acinetobacter baumannii [40],16 µg/mL
same,MIC,Acinetobacter baumannii [41],1 µg/mL
same,MIC,Acinetobacter baumannii [42],32 µg/mL
same,MIC,Acinetobacter baumannii [43],16 µg/mL
same,MIC,Acinetobacter baumannii [44],16 µg/mL
same,MIC,Acinetobacter baumannii [45],> 32 µg/mL
CC(C)(O/N=C(\C(=O)N[C@@H]1C(=O)N2C(C(=O)[O-])=C(C[n+]3ccccc3)CS[C@H]12)c1csc(N)n1)C(=O)O [CEFTAZIDIME],MIC50,Acinetobacter baumannii [46],> 64 µg/mL
same,MIC90,Acinetobacter baumannii [46],> 64 µg/mL
same,MIC50,Acinetobacter baumannii [47],64 µg/mL
same,MIC90,Acinetobacter baumannii [47],> 64 µg/mL
C[C@H]1[C@H](NC(=O)/C(=N\OC(C)(C)C(=O)O)c2csc(N)n2)C(=O)N1S(=O)(=O)O [AZTREONAM],MIC50,Acinetobacter baumannii [46],> 32 µg/mL
same,MIC90,Acinetobacter baumannii [46],> 32 µg/mL
C[C@@H](O)[C@H]1C(=O)N2C(C(=O)O)=C(S[C@@H]3CN[C@H](C(=O)N(C)C)C3)[C@H](C)[C@H]12 [MEROPENEM],MIC90,Acinetobacter baumannii [46],> 64 µg/mL
same,MIC50,Acinetobacter baumannii [47],8 µg/mL
same,MIC90,Acinetobacter baumannii [47],> 64 µg/mL
